# Assay results gathered from unrelated publications.
# BRD9: Bromodomain-containing protein 9 (BRD9, Homo sapiens, UniProt Q9H8M2)
SMILES,target,test,setting,quantity,result
C1=C/COCc2cc(ccc2OCCN2CCCC2)Nc2nccc(n2)-c2cccc(c2)COC/1,"Activin receptor type-2A (ACVR2A, Homo sapiens, UniProt P27037)",binding,0.1 µM,remaining binding,83%
CCN1/C(=C/C(C)=O)Sc2ccc(F)cc21,"D(1B) dopamine receptor (DRD5, Homo sapiens, UniProt P21918)","ligand displacement, radioligand",10 µM,inhibition,2.77%
NC/C(=C\F)COc1cccc(Cn2c(=S)[nH]c(=O)c3[nH]cnc32)c1,"Histamine H3 receptor (HRH3, Homo sapiens, UniProt Q9Y5N1)","ligand displacement, radioligand",10 µM,inhibition,< 50%
Cc1cc(O)c(-c2ccc([C@@H](C)CN(C)C)cc2)c2c1[nH]c(=O)c1sccc12,"G protein-coupled receptor kinase 5 (GRK5, Homo sapiens, UniProt P34947)","enzyme activity, inhibitor",0.1 µM,inhibition,-6.65%
COc1cc(-c2cc(C(C)=O)n3ccccc23)c(OC)cc1CN(C)C,BRD9,"thermal stability, DSF",200 µM,ΔTm,12.5 °C
Cc1ncc(-c2cc3cc(-c4c(C)ccc(O)c4C)cnc3[nH]2)cn1,"Membrane-associated tyrosine- and threonine-specific cdc2-inhibitory kinase (PKMYT1, Homo sapiens, UniProt Q99640)","cell-free assay, TR-FRET",10 µM,inhibition,101%
CCC(=O)c1cc(-c2cc(OC)c(Cn3ccnc3)c(OC)c2)c2ccccn12,BRD9,"thermal stability, DSF",200 µM,ΔTm,9.8 °C
COc1ccc2oc(-c3ccc4nc(N)oc4c3)c/c(=N\c3ccccc3NC(=O)CCN)c2c1,"Serine/threonine-protein kinase 35 (STK35, Homo sapiens, UniProt Q8TDR2)",binding,1 µM,remaining binding,104%
COc1cc(-c2cc(C(C)=O)n3ccccc23)c(OC)cc1C(=O)N(C)C,BRD9,"thermal stability, DSF",200 µM,ΔTm,13.5 °C
CCCCC(=O)Nc1ccc(-c2ccc3ncn(CCC)c(=O)c3c2)cn1,"Bone morphogenetic protein receptor type-1A (BMPR1A, Homo sapiens, UniProt P36894)","binding, competition with immobilised ligand",0.5 µM,remaining binding,84%
